Source: ChEMBL document CHEMBL3751754, “In vitro efficacy of 2,N-bisarylated 2-ethoxyacetamides against Plasmodium falciparum” (Bioorg Med Chem Lett, 2016)

Key:
Plasmodium falciparum [1] = test: Resistant index, ratio of IC50 for chloroquine, quinine and pyrimethamine-resistant Plasmodium falciparum W2 to IC50 for mefloquine-resistant Plasmodium falciparum D6; format: functional
How it was run: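 Index is W2 IC50 divided by D6 IC50. Each IC50 is from inhibition of [3H]hypoxanthine uptake in a single experiment.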

[2] = Half life in human liver microsomes at 25 uM by LC-MS analysis; format: ADME
How it was run: (§1)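 Test compound at 25 µM with pooled human liver microsomes (0.5 mg/mL total protein) in 0.1 M sodium phosphate, pH 7.4. An NADPH-regenerating system was included (1.25 mM NADP+, 3.3 mM glucose-6-phosphate, 3.3 mM MgCl2). Reaction was started with glucose-6-phosphate dehydrogenase (1 unit/mL final). Parent remaining at various time points was measured by LC-MS. Half-life assumed first-order decay; values from one experiment.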

Plasmodium falciparum [3] = test: Antiplasmodial activity against mefloquine-resistant Plasmodium falciparum D6 assessed as inhibition of [3H]-hypoxanthine uptake after 48 hrs by liquid scintillation counting analysis; format: functional, organism-based
How it was run: (§2)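 IC50 from inhibition of [3H]hypoxanthine uptake by P. falciparum W2 or D6 parasites. Values come from a single experiment.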

[4] = Half life in mouse liver microsomes at 25 uM by LC-MS analysis; format: ADME
Plasmodium falciparum [5] = test: Antiplasmodial activity against chloroquine, quinine and pyrimethamine-resistant Plasmodium falciparum W2 assessed as inhibition of [3H]-hypoxanthine uptake after 48 hrs by liquid scintillation counting analysis; format: functional, organism-based; how it was run: as §2
[6] = Bio-transformation in human liver microsomes at 25 uM after 30 mins by LC-MS analysis; format: ADME; details: read-out: Drug metabolism; how it was run: as §1

Row | metabolised at 0.5 h, 25 µM [6] [%] | Compound | Ratio IC50 (Plasmodium falciparum [1]) | half-life at 25 µM [2] [min] | IC50 (Plasmodium falciparum [3]) [µM] | half-life at 25 µM [4] [min] | IC50 (Plasmodium falciparum [5]) [µM]
1 | – | CCOC(C(=O)Nc1ccc(Cl)cc1Cl)c1cnc2ccccc2c1 (stereo not drawn) | 0.43 | > 60 | 4.5 | > 60 | 2
2 | – | CCOC(C(=O)Nc1cnc2ccccc2c1)c1ccc(Cl)cc1Cl (stereo not drawn) | 2.7 | – | 9.8 | – | 27
3 | – | CCOC(C(=O)Nc1ccc(Cl)c(Cl)c1)c1ccnc2ccccc12 (stereo not drawn) | 0.8 | – | 15 | – | 12
4 | – | CCOC(C(=O)Nc1cc(Cl)ccc1Cl)c1ccnc2ccccc12 (stereo not drawn) | 1 | – | 14 | – | 15
5 | 100 | O=C(/C=C/c1ccnc2ccccc12)c1ccc(Cl)c(Cl)c1 | – | – | – | – | –
6 | – | CCOC(C(=O)Nc1ccc2ncccc2c1)c1ccc(Cl)c(Cl)c1 (stereo not drawn) | – | – | 7.7 | – | 9.1
7 | – | CCOC(C(=O)Nc1ccc(Cl)cc1Cl)c1ccnc2ccccc12 (stereo not drawn) | 0.26 | > 60 | 6.9 | > 60 | 1.8
8 | – | CCOC(C(=O)Nc1cccc2ncccc12)c1cc(Cl)ccc1Cl (stereo not drawn) | 1.4 | – | 11 | – | 15
9 | – | CCOC(C(=O)Nc1ccnc2ccccc12)c1ccc(Cl)c(Cl)c1 (stereo not drawn) | 0.53 | 27 | 3.2 | 30 | 1.7
10 | – | CCOC(C(=O)Nc1cnc2ccccc2c1)c1ccc(Cl)c(Cl)c1 (stereo not drawn) | – | – | 13 | – | 5.9
11 | – | CCOC(C(=O)Nc1ccc2ccccc2n1)c1ccc(Cl)c(Cl)c1 (stereo not drawn) | 0.76 | – | 19 | – | 15
12 | – | CCOC(C(=O)Nc1cccc2ncccc12)c1ccc(Cl)cc1Cl (stereo not drawn) | – | – | > 27 | – | > 27
13 | – | CCOC(C(=O)Nc1cc(Cl)ccc1Cl)c1cnc2ccccc2c1 (stereo not drawn) | 1.1 | – | 14 | – | 14
14 | – | CCOC(C(=O)Nc1cccc2cccnc12)c1ccc(Cl)cc1Cl (stereo not drawn) | – | – | > 27 | – | > 27
15 | – | CCOC(C(=O)Nc1ccnc2ccccc12)c1cc(Cl)ccc1Cl (stereo not drawn) | 1.2 | – | 12 | – | 14
16 | – | CCOC(C(=O)Nc1cccc2cccnc12)c1ccc(Cl)c(Cl)c1 (stereo not drawn) | 0.84 | – | 20 | – | 16
17 | 100 | O=C(/C=C/c1cnc2ccccc2c1)c1cc(Cl)ccc1Cl | – | – | – | – | –
18 | 100 | O=C(/C=C/c1ccnc2ccccc12)c1cc(Cl)ccc1Cl | – | – | – | – | –
19 | – | CCOC(C(=O)Nc1ccnc2ccccc12)c1ccc(Cl)cc1Cl (stereo not drawn) | 1 | – | 14 | – | 15
20 | – | CCOC(C(=O)Nc1cccc2cccnc12)c1cc(Cl)ccc1Cl (stereo not drawn) | – | – | 14 | – | > 27
21 | – | CCOC(C(=O)Nc1cccc2ncccc12)c1ccc(Cl)c(Cl)c1 (stereo not drawn) | – | – | > 27 | – | > 27
22 | – | CCOC(C(=O)Nc1ccc2ccccc2n1)c1ccc(Cl)cc1Cl (stereo not drawn) | 0.88 | – | 15 | – | 14
23 | – | CCOC(C(=O)Nc1cnc2ccccc2c1)c1cc(Cl)ccc1Cl (stereo not drawn) | 1.4 | 27 | 6.7 | 9 | 9.6
24 | – | CCOC(C(=O)Nc1ccc2ncccc2c1)c1cc(Cl)ccc1Cl (stereo not drawn) | – | – | > 17 | – | > 17
25 | – | CCOC(C(=O)Nc1ccc(Cl)c(Cl)c1)c1cnc2ccccc2c1 (stereo not drawn) | 0.71 | – | 18 | – | 13
26 | – | CCOC(C(=O)Nc1ccc2ccccc2n1)c1cc(Cl)ccc1Cl (stereo not drawn) | – | – | 19 | – | > 27
27 | – | CCOC(C(=O)Nc1ccc2ncccc2c1)c1ccc(Cl)cc1Cl (stereo not drawn) | 0.92 | – | 15 | – | 14

Row | Compound | metabolised at 0.5 h, 25 µM [6] [%] | Ratio IC50 (Plasmodium falciparum [1]) | half-life at 25 µM [2] [min] | IC50 (Plasmodium falciparum [3]) [µM] | half-life at 25 µM [4] [min] | IC50 (Plasmodium falciparum [5]) [µM]
28 | O=C(/C=C/c1ccc(Cl)cc1)c1ccc(Cl)cc1 [4',4-DICHLOROCHALCONE] | 85 | 2 | – | 2.6 | – | 5.3
29 | CCOC(C(=O)Nc1ccc(Cl)cc1)c1ccc(Cl)cc1 (stereo not drawn) | 0 | 1.5 | – | 7.3 | – | 11
